Results on 18 compounds are retold here after ChEMBL document CHEMBL1150111, “Natural products inhibiting Candida albicans secreted aspartic proteases from Lycopodium cernuum” (J Nat Prod, 2002).

Values after ≈ are worked out from the molar mass of the structure shown. Active and inactive are the calls of the source. The calls are words filed in the database; no cut-off is given here.

In assay [1] the test system is Candida albicans. Briefly: (§1) Inhibition of Candida albicans secreted aspartic protease. The procedure, abridged:
(§2)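 Candida albicans secreted aspartic protease (SAP) inhibition assay run by the earlier published method. Aspartic protease inhibitor pepstatin A served as positive control. Activity is reported as IC50 in µg/mL.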

Assay [2] can be described thus: as §1. The procedure, abridged: as §2

On to `COC(=O)[C@]1(C)[C@@H]2CC[C@@]3(C)CC4=CC(=O)[C@@H]5[C@](C)(CC[C@@H](O)[C@]5(C)CO)[C@H]4CC[C@@H]3[C@@]2(C)CC[C@@H]1O`, for which the outcome in assay [1] was inactive.
As usually defined, the IC50 is the concentration that inhibits the measured activity by half. Low readings indicate inhibition by little substance, high ones a need for much substance. Take `C[C@@]12CC[C@@H]3[C@](C)(CC[C@H](O)[C@]3(C)C(=O)O)[C@H]1CC[C@@H]1[C@@]3(C)CC[C@@H](O)[C@](C)(CO)[C@@H]3C[C@H](O)[C@@]1(O)C2` [LYCERNUIC ACID C]: the IC50 in assay [2] is 20 µg/mL (≈ 38.3 µM).
Turning to `CC(=O)O[C@H]1CC[C@@]2(C)[C@@H](CC[C@@]3(C)CC4=CC[C@H]5C(C)(C)[C@H](OC(C)=O)CC[C@]5(C)[C@H]4CC[C@@H]32)[C@@]1(C)C(=O)O`, the result in assay [1] was inactive.
With `COC(=O)[C@@]1(C)[C@H](O)CC[C@@]2(C)[C@H]1CC[C@@]1(C)CC3=CC(=O)[C@@H]4[C@](C)(CC[C@@H](O)[C@]4(C)CO)[C@H]3CC[C@@H]12`, in assay [1], the result was inactive.
Still for that read-out and setting: the value for `CC(=O)O[C@H]1CC[C@@]2(C)[C@@H](CC[C@@]3(C)CC4=C(CC[C@@H]32)[C@@]2(C)CC[C@@H](OC(C)=O)C(C)(C)[C@@H]2CC4)[C@@]1(C)C(=O)O` was “inactive”; that for `CC1(C)[C@@H](O)CC[C@@]2(C)[C@H]1CC[C@@]1(C)CC3=CC[C@H]4C(C)(C)[C@H](O)CC[C@]4(C)[C@H]3CC[C@@H]12` was “inactive”; that for `CC(=O)O[C@H]1CC[C@@]2(C)[C@@H](CC[C@@]3(C)C[C@@]4(O)[C@H](O)C[C@H]5C(C)(C)[C@H](OC(C)=O)CC[C@]5(C)[C@H]4CC[C@@H]32)[C@@]1(C)C(=O)O` was “inactive”.
Consider `CC1(C)[C@H](O)CC[C@]2(C)[C@H]3CC[C@H]4[C@@](C)(CC[C@@H]5[C@]4(C)CC[C@@H](O)[C@]5(C)CO)CC3=CC(=O)[C@@H]12`, for which, in assay [1], the result was inactive.
In the case of `O=C(/C=C/c1ccc(O)cc1)OC[C@H]1O[C@@H](Oc2ccc(-c3cc(=O)c4c(O)cc(O)cc4o3)cc2)[C@H](OC(=O)/C=C/c2ccc(O)cc2)[C@@H](O)[C@@H]1O`, the IC50 in assay [2] is 8.5 µg/mL (≈ 11.7 µM).
`C[C@@]12CC[C@@H]3[C@](C)(CC[C@H](O)[C@]3(C)C(=O)O)[C@H]1CC[C@H]1C(=CC[C@@H]3[C@]1(C)CC[C@@H](O)[C@]3(C)CO)C2`: the outcome in assay [1] was inactive.
As to `CC1(C)[C@H](O)CC[C@]2(C)[C@H]3CC[C@H]4[C@@](C)(CC[C@@H]5[C@]4(C)CC[C@H](O)[C@]5(C)C(=O)O)C[C@]3(O)[C@@H](O)C[C@@H]12`, the result in assay [1] was inactive.
In turn, `CC(C)CC(=O)N[C@H](C(=O)N[C@H](C(=O)N[C@@H](CC(C)C)[C@@H](O)CC(=O)N[C@@H](C)C(=O)N[C@@H](CC(C)C)[C@@H](O)CC(=O)O)C(C)C)C(C)C` [PEPSTATIN] yielded an IC50 in assay [2] of 0.0015 µg/mL (≈ 0.00219 µM).
On to `CC(=O)O[C@H]1CC[C@@]2(C)[C@@H](CC[C@@]3(C)C[C@@]4(O)CC[C@H]5C(C)(C)[C@H](OC(C)=O)CC[C@]5(C)[C@H]4CC[C@@H]32)[C@@]1(C)C(=O)O`, for which, in assay [1], the outcome was inactive.
Consider `CC1(C)[C@H](O)CC[C@@]2(C)[C@H]1CC[C@]1(O)C[C@]3(C)CC[C@@H]4[C@](C)(CC[C@H](O)[C@]4(C)C(=O)O)[C@H]3CC[C@@H]12`, for which the outcome in assay [1] was inactive.
On the same count and under the same terms, in the case of `CC(=O)O[C@H]1CC[C@@]2(C)[C@@H](CC[C@@]3(C)C[C@@]4(O)[C@H](CC[C@@H]32)[C@@]2(C)CC[C@@H](OC(C)=O)C(C)(C)[C@@H]2C[C@@H]4O)[C@@]1(C)C(=O)O` it was “inactive”; in that of `CC1(C)[C@@H](O)CC[C@@]2(C)[C@H]1CC[C@@]1(C)CC3=CC[C@H]4C(C)(C)[C@@H](O)CC[C@]4(C)[C@H]3CC[C@@H]12`, “inactive”.
Same read-out and setting: in the case of `CC(=O)OC[C@]1(C)[C@@H]2C[C@H](OC(C)=O)[C@@]3(O)C[C@]4(C)CC[C@@H]5[C@](C)(CC[C@H](OC(C)=O)[C@]5(C)C(=O)O)[C@H]4CC[C@@H]3[C@@]2(C)CC[C@H]1OC(C)=O` it was “inactive”; in that of `CC1(C)[C@H](O)CC[C@]2(C)[C@H]3CC[C@H]4[C@@](C)(CC[C@@H]5[C@]4(C)CC[C@H](O)[C@]5(C)C(=O)O)CC3=CC[C@@H]12`, “inactive”.
